# Assay outcomes: PubChem, several laboratories
# PAD4 inh – human PAD4 inhibitors, primary screen, biochemical, fluorescence polarization, 1536-well format; recombinant PAD4, RCA probe fluorescence polarization; hit rate 0.41% among 330,000; Protein-arginine deiminase type-4 (Homo sapiens), Q9UM07; inhibition, % at 6.36 µM;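 active = percent inhibition above a cutoff equal to the mean of all tested compounds plus 3 SD, cut at about 15% in these data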;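 also: 0% = PAD4 with RCA probe and DMSO and 100% = probe without PAD4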
# Apaf1 inhib – inhibitors of human Apaf-1 apoptosome, primary screen, biochemical, DEVD-Rh110 fluorescence, uHTS | reconstituted apoptosome caspase-3 activity | hit rate 0.71% among 330,000 | inhibition, % at 20 µM | AID 489030, 2010 | Apoptotic protease-activating factor 1 (Homo sapiens), O14727; active = inhibition of at least 40% at 20 µM;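 also: plate controls were DMSO wells for no effect and DEVD-CHO caspase inhibitor wells for full effect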
# Target sequence (O14727 whole entry, looked up): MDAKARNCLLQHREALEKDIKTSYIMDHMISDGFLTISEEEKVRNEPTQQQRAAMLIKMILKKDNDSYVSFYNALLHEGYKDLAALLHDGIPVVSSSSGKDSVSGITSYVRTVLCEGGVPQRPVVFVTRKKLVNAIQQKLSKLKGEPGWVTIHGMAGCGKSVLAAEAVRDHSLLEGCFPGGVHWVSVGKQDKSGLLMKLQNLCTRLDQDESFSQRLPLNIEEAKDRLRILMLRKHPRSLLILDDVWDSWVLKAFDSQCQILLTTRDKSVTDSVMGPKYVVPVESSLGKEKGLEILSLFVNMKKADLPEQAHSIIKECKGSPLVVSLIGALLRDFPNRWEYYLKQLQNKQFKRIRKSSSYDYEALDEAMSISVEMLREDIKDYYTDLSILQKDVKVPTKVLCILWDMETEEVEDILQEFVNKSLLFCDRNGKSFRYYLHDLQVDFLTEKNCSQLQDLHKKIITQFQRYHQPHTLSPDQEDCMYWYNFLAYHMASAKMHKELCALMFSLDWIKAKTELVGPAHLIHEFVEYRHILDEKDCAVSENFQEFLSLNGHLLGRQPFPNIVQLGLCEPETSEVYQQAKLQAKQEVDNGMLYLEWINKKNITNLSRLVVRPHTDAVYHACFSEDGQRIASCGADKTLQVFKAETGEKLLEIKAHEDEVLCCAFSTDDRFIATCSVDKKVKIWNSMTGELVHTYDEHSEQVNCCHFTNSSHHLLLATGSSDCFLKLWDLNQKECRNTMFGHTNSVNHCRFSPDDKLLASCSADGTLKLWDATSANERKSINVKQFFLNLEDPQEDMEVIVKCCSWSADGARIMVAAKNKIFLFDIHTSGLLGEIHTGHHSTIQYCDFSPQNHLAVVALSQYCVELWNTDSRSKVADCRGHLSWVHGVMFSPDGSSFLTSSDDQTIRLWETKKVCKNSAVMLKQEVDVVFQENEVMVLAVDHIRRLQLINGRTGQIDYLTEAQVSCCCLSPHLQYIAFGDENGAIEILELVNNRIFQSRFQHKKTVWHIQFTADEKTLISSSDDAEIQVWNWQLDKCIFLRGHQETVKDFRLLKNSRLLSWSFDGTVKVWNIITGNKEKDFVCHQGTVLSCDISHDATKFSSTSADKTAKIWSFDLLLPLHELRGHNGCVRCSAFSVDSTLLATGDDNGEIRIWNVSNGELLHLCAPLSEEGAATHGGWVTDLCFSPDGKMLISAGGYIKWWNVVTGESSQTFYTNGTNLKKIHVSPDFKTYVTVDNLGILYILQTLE
#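 System: Apoptosome proteins | Medium: Hepes pH 7.5 with detergent and BSA | Also added: Cytochrome c trigger plus (Z-DEVD)2-Rh110 caspase-3 substrate | Incubation: 30 min compound preincubation, 50 min activation, room temperature | Detection: Rhodamine 110 fluorescence at Ex 480/Em 540 nm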
# GSTO1 inh – inhibitors of recombinant GSTO1, primary screen, counter-screen for RBBP9 inhibitor project, biochemical, fluorescence polarization. Glutathione S-transferase omega-1 (Homo sapiens), P78417. activity-based probe fluorescence polarization. inhibition, % at 5.96 µM. hit rate 1.1% among 300,000. AID 1974, 2009;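 active = inhibition above the campaign mean inhibition plus 3 SD, cut at about 35% in these data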;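 also: 0% = GSTO1-1 with DMSO and 100% = wells lacking GSTO1-1 enzyme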
# PRMT1 inh – PRMT1 methyltransferase inhibitors, primary screen, biochemical, fluorescence polarization | inhibition, % at 2.79 µM | hit rate 1.3% among 370,000 | recombinant PRMT1, activity-based probe fluorescence polarization | AID 652257, 2013;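 active = inhibition above about 21% made by adding two undisclosed values, limit read from the data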
# TDP2 inh – human TDP2 enzyme inhibitors, primary screen, biochemical, epi absorbance, recombinant enzyme; Tyrosyl-DNA phosphodiesterase 2 (Homo sapiens), O95551; T5PNP hydrolysis, p-nitrophenol absorbance 415 nm; inhibition, % at 12.8 µM; hit rate 0.34% among 370,000; AID 720702, 2013;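 active = inhibition above the mean of all tested compounds plus 3 SD, set per campaign, cut at about 25% in these data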;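 also: 0% = DMSO with enzyme and 100% = buffer with substrate but no TDP2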
#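 Evaluation: % inhibition relative to enzyme-containing and enzyme-free wells. Material: recombinant human TDP2. Benchmarks: enzyme-free and DMSO wells. Timing: enzyme reaction with compound for 2 h at 37 °C. Compound dosing: 12.8 µM only. Measured by: p-Nitrophenol epi absorbance. Reagent: T5PNP substrate at 5 mM, a TopII-DNA adduct mimic. Replication: single well per compound.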
# PAD4 FP conf – human PAD4 inhibitors, confirmation, biochemical, fluorescence polarization | hit rate 28% among 1,200 | inhibition, % at 6.36 µM | recombinant PAD4, RCA probe fluorescence polarization | shares compounds with PAD4 inh | AID 488796, 2010;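 active = mean inhibition across replicates above the hit cutoff set by the earlier primary screen, cut at about 15% in these data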;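 also: inhibitors block active-site labeling by the probe so polarization falls; 0% = PAD4 with probe and DMSO and 100% = probe without PAD4 enzyme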
# Starred values were filed as active, the others as inactive; · = no result shown. The list is not random: actives were taken first. Their share in the collection is about 2.6%.
SMILES,PAD4 inh,Apaf1 inhib,GSTO1 inh,PRMT1 inh,TDP2 inh,PAD4 FP conf
O=C(O)c1ccccc1NS(=O)(=O)c1cccc(C(F)(F)F)c1,-3,-3,-8,-3,12,·
Cc1ccc(C2(C)NC(=O)N(CC(=O)Nc3ccc(S(=O)(=O)Nc4nccs4)cc3)C2=O)cc1 (stereo unspecified),-7,3,-19,7,-1,·
CC(C)CNc1nnnc2c1sc1nc(N3CCOCC3)c3c(c12)CC(C)(C)SC3,27*,21,-6,1,0,12
CCOC(=O)C1=C(C)NC(C)=C(C(=O)OCC)C1c1cn(-c2ccccc2)nc1-c1ccco1,-2,10,-7,-2,-2,·
C/C(=C\C(=O)c1ccc(F)cc1)Nc1ccc(N2CCOCC2)cc1,39*,20,8,5,21,7
Cn1nnnc1SCC(=O)N1CCN(S(=O)(=O)c2ccccc2)CC1,-8,-10,2,1,-6,·
COc1ccccc1N1CCN(C(=O)CCC(=O)N2CCN(c3ccc(F)cc3)CC2)CC1,23*,5,-2,4,-9,8
O=C1c2ccccc2CC1Sc1nnc(-c2ccncc2)o1 (stereo unspecified),3,15,5,-3,2,·
Cc1cc2ccccc2n1CCNC(=O)COc1ccccc1,23*,26,0,-1,-4,9
COc1cc(/C=C/C(=O)OCC(=O)NCCC2=CCCCC2)cc(OC)c1OC,2,12,·,-1,3,·
O=C(Nc1ccc(Cl)cc1)c1ccc2ncsc2c1,2,3,-9,4,5,·
O=C(c1ccco1)N1CCN(C(=O)c2cc(-c3ccncc3)nc3ccc(Br)cc23)CC1,2,10,6,7,-13,·
O=C(COC(=O)c1ccccc1)c1ccc(S(=O)(=O)N2CCCCC2)cc1,·,14,·,-3,4,·
O=C(O)CSc1cc(NS(=O)(=O)c2ccc(Cl)cc2)c2ccccc2c1O,31*,·,88*,44*,63*,-6
CC(=O)C1=C(O)C(=O)N(CC(=O)O)C1c1ccccc1Cl (stereo unspecified),20*,-6,1,·,·,4
O=C(O)c1ccccc1SC1CC(=O)N(C2CCCCC2)C1=O (stereo unspecified),7,1,6,·,·,·
CC1(c2ccccc2)NC(=O)N(CC(=O)Nc2nc(-c3ccccn3)cs2)C1=O (stereo unspecified),-3,6,7,6,3,·
O=C(O)CC/C(=N\NC(=O)CNC(=O)c1ccc(F)cc1)c1ccccc1,18*,-7,-2,-1,-4,-6
COc1cccc(-c2ccc(CC[C@H]3O[C@H]4CC[C@@H](CO)O[C@H]4C[C@H]3NC(=O)c3cnccn3)cc2)c1,·,·,·,-2,2,·
COc1ccc(C(=O)CSc2nnc(-c3ccccn3)n2-c2ccccc2)cc1,·,·,·,-3,1,·
CCOC(=O)N1CCN(C(=O)C[C@H]2C[C@@]3(C(=O)OC)C(=C[C@H](C4CCCC4)O[C@@H]3C)N(Cc3ccco3)C2=O)CC1,·,·,·,5,-5,·
CCN(CC)CCn1c2c(c(SCC(=O)Nc3nc4ccccc4s3)nc1=O)CCC2,17*,5,10,-1,5,14
CCOC(=O)c1ccc(NC(=O)CSc2nc(=O)n(CCN3CCOCC3)c3c2CCC3)cc1,17*,10,0,1,5,8
CCOc1ccc2c(O)csc2c1,24*,11,3,41*,3,20*
Cc1[nH]c(=O)nc(SCc2cccc(Cl)c2)c1C#N,0,2,6,1,-12,·
SMILES,PAD4 inh,Apaf1 inhib,GSTO1 inh,PRMT1 inh,TDP2 inh,PAD4 FP conf
CCC(Sc1nc(C)cc(C)n1)C(=O)NC1=NN=C(c2ccc(C)cc2)CS1 (stereo unspecified),66*,13,-11,49*,-5,55*
CCS(=O)(=O)NCc1ccc2c(c1)cc(C)n2C,-4,7,1,0,8,·
O=C(NCc1ccco1)c1nn2c(C(F)(F)F)cc(-c3cccs3)nc2c1Cl,1,-2,1,2,-5,·
CC(C)NC[C@H](O)c1ccc(O)c(O)c1,-1,-6,9,1,7,·
CC(=O)N1CC[n+]2c(-c3ccc(Cl)cc3)csc21,22*,-9,7,78*,-6,6
CCN(CC)c1cccc(OC2=NS(=O)(=O)c3ccccc32)c1,65*,3,17,5,-3,-4
CSc1nsc(/C=C/Nc2ccc(O)cc2C)c1C#N,29*,7,69*,53*,-9,-2
COc1cc(-c2nc3c4ccccc4nc(=S)n3[nH]2)cc(OC)c1OC,16*,-19,-2,-8,12,25*
CC(C)N=c1cc2n(-c3ccc(Cl)cc3)c3ccccc3nc-2cc1Nc1ccc(Cl)cc1,20*,68*,7,15,-5,28*
O=C(O[C@H]1CC[C@@]23CCCN2C(=O)CCC[C@H]3C1)N1CCN(c2ccccc2)CC1,·,·,·,2,-2,·
OC[C@@H]1CC[C@@H](Cc2ccc(-c3ccccc3)cc2)O1,-2,11,·,-3,-7,·
NS(=O)(=O)c1ccc(NC(=S)NCc2ccc(Cl)cc2)cc1,20*,7,0,4,6,6
COc1ccc(-c2ncncc2-c2csc(C)n2)c(O)c1OC,-9,4,-5,1,1,·
COc1ccc(C(=O)Nc2nnc(Cc3ccc(OC)c(OC)c3)s2)c(OC)c1,22*,-5,28,7,-3,32*
CN(C)c1ccc(/C=N/NC(=O)Cn2nnc3ccccc32)cc1,15*,-5,1,2,-3,-1
CC(C)C[C@H]1COc2cccc(N3CCSCC3)c2S(=O)(=O)N1,·,·,·,-1,3,·
COC(=O)c1ccc(NC(=O)CSC2=NCCN2)cc1,18*,-13,2,63*,13,30*
Cc1cccc2cc(CN(Cc3ccco3)C(=O)c3cccs3)c(=O)[nH]c12,-1,-1,10,1,2,·
Nc1ccc2c(c1)C(=O)N(c1cccc3ccccc13)C2=O,-1,17,4,0,-8,·
